The nature of test [1]: Agonist activity at human PPARgamma 1 in HEK293T cells at 50 uM by GAL4 transactivation assay relative to rosiglitazone. In kind it is functional, HEK-293T. The gist of the method: (§1)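 HEK 293T cells grown in DMEM-10% FBS at 37 °C, 5% CO2, then plated at 50–60% confluence in DMEM with 10% delipidated FBS one day before Superfect transfection. Reagent removed after 3 h. At 42 h post-transfection, cells moved to phenol red-free DMEM-DFBS and treated 18 h with compound or vehicle. Cells lysed, luciferase measured, expressed as fold activation over untreated cells.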

Test [2] addresses T1, Peroxisome proliferator-activated receptor alpha (Homo sapiens) (UniProt Q07869).
T1 sequence (whole entry): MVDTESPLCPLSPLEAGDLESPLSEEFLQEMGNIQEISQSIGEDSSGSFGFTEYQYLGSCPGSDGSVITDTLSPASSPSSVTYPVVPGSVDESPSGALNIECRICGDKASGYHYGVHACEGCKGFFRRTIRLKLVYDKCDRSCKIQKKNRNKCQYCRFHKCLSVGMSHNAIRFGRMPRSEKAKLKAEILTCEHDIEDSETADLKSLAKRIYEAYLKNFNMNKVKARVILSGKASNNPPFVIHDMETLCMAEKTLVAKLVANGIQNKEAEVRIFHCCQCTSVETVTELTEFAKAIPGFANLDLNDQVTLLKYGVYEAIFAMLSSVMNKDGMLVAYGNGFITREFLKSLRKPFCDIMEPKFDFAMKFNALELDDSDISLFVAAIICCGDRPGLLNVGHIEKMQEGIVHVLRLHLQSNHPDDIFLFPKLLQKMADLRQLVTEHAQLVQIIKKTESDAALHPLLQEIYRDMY
Description: Agonist activity at human PPARalpha in HEK293T cells at 50 uM by GAL4 transactivation assay relative to WY-14643. In kind it is functional, cell-based. Particulars: HEK-293T. The method in brief: as §1

Each structure is given as a SMILES string.

Regarding `C/C(=C/C(=O)c1ccccc1)N[C@@H](Cc1ccc(OCCCOc2cccc3[nH]c4ccccc4c23)cc1)C(=O)O`, the results for the Activity in test [1] and in test [2] were 15.1 and 5.1, respectively.
For `O=C(C1=C(N[C@@H](Cc2ccc(OCCn3c4ccccc4c4ccccc43)cc2)C(=O)O)CCCC1)c1ccccc1` the same measures were 8.4 and 1.
On to `C/C(=C/C(=O)c1ccccc1)N[C@@H](Cc1ccc(OCCOc2ccc3c(c2)[nH]c2ccccc23)cc1)C(=O)O`, for which the Activity in test [1] came out at 4.2; in test [2] it was 2.
With `C/C(=C/C(=O)c1ccccc1)N[C@@H](Cc1ccc(OCCOc2cccc3[nH]c4ccccc4c23)cc1)C(=O)O`, the Activity in test [1] is 48.2; in test [2] it was 4.6.
As to `C/C(=C/C(=O)c1ccccc1)N[C@@H](Cc1ccc(OCCc2ccc(C(F)(F)F)cc2)cc1)C(=O)O`, the figures for the Activity in test [1] and in test [2] were 0.7 and 0.3, respectively.
For `COC(=O)[C@H](Cc1ccc(OCCOc2ccc3c(c2)[nH]c2ccccc23)cc1)N/C(C)=C\C(=O)c1ccccc1` the same measures were 1.8 and 1.9.
For `C/C(=C/C(=O)c1ccccc1)N[C@@H](Cc1ccc(OCCn2c3ccccc3c3ccccc32)cc1)C(=O)O` the same measures were 1.7 and 1.4.
Taken in the same sequence, the figures for `C/C(=C/C(=O)c1ccccc1)N[C@@H](Cc1ccc(OCCOc2cc(C(F)(F)F)nc3c(C(F)(F)F)cccc23)cc1)C(=O)O` were 2.3 and 1.1.
With `COC(=O)[C@H](Cc1ccc(OCCn2c3ccccc3c3ccccc32)cc1)NC1=C(C(=O)c2ccccc2)CCCC1`, the Activity was 3 in test [1] and 0.5 in test [2].
Taken in the same sequence, the figures for `C/C(=C/C(=O)c1ccccc1)N[C@@H](Cc1ccc(OCCOc2ccc(C(=O)c3ccc(Cl)cc3)cc2)cc1)C(=O)O` were 22.6 and 2.8.
Take `COC(=O)[C@H](Cc1ccc(OCCOc2cccc3[nH]c4ccccc4c23)cc1)NC1=C(C(=O)c2ccccc2)CCCC1`: the results for the Activity in test [1] and in test [2] were 4.7 and 1.4, respectively.
Turning to `O=C(C1=C(N[C@@H](Cc2ccc(OCCOc3cccc4[nH]c5ccccc5c34)cc2)C(=O)O)CCCC1)c1ccccc1`, the Activity in test [1] worked out at 11.2; in test [2], 1.2.
Consider `COC(=O)[C@H](Cc1ccc(OCCn2c3ccccc3c3ccccc32)cc1)N/C(C)=C\C(=O)c1ccccc1`, for which the values for the Activity in test [1] and in test [2] were 1.9 and 1.2, respectively.

For the origin of these results see ChEMBL document CHEMBL1139058, “Synthesis, in vitro and in silico evaluation of l-tyrosine containing PPARalpha/gamma dual agonists” (2007).
